Reference: ChEMBL document CHEMBL2346629, “Discovery and characterization of novel allosteric FAK inhibitors” (Eur J Med Chem, 2013)

Tests used:
[1] = biological target: Serine/threonine-protein kinase 3 (Homo sapiens) (UniProt Q13188); assay: Inhibition of MST2 (unknown origin) using [gamma-33P]ATP assessed as residual activity at 3 uM
[2] = biological target: Rhodopsin kinase GRK7 (Homo sapiens) (UniProt Q8WTQ7); assay: Inhibition of GRK7 (unknown origin) using [gamma-33P]ATP assessed as residual activity at 3 uM
Outline: (§1)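 Radiometric kinase profiling service covering 288 kinases (261 wild-type, 27 mutant). Inhibition was read as incorporation from [γ-³³P]ATP.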

[3] = biological target: Death-associated protein kinase 2 (Homo sapiens) (UniProt Q9UIK4); assay: Inhibition of DAPK2 (unknown origin) using [gamma-33P]ATP assessed as residual activity at 3 uM
Outline: (§2)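 Reaction Biology HotSpot radiometric profiling panel of 288 kinases (261 wild-type, 27 mutant). Kinase activity was read out by incorporation of [γ-33P]ATP.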

[4] = biological target: Serine/threonine-protein kinase WNK2 (Homo sapiens) (UniProt Q9Y3S1); assay: Inhibition of WNK2 (unknown origin) using [gamma-33P]ATP assessed as residual activity at 3 uM
[5] = biological target: SRSF protein kinase 2 (Homo sapiens) (UniProt P78362); assay: Inhibition of SRPK2 (unknown origin) using [gamma-33P]ATP assessed as residual activity at 3 uM
[6] = biological target: Ephrin type-A receptor 7 (Homo sapiens) (UniProt Q15375); assay: Inhibition of EPHA7 (unknown origin) using [gamma-33P]ATP assessed as residual activity at 3 uM; outline: as §2
[7] = biological target: Ephrin type-A receptor 2 (Homo sapiens) (UniProt P29317); assay: Inhibition of EPHA2 (unknown origin) using [gamma-33P]ATP assessed as residual activity at 3 uM; outline: as §2
[8] = biological target: Receptor-interacting serine/threonine-protein kinase 2 (Homo sapiens) (UniProt O43353); assay: Inhibition of RIPK2 (unknown origin) using [gamma-33P]ATP assessed as residual activity at 3 uM
[9] = biological target: Tyrosine-protein kinase Lyn (Homo sapiens) (UniProt P07948); assay: Inhibition of LYN (unknown origin) using [gamma-33P]ATP assessed as residual activity at 3 uM; outline: as §1
[10] = biological target: Serine/threonine-protein kinase BRSK2 (Homo sapiens) (UniProt Q8IWQ3); assay: Inhibition of BRSK2 (unknown origin) using [gamma-33P]ATP assessed as residual activity at 3 uM
Outline: (§3)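 Radiometric profiling across 288 kinases (261 wild-type, 27 mutant), run as an outsourced service. Inhibition read out as [gamma-33P]ATP incorporation into substrate.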

[11] = biological target: Tyrosine-protein kinase Tec (Homo sapiens) (UniProt P42680); assay: Inhibition of TEC (unknown origin) using [gamma-33P]ATP assessed as residual activity at 3 uM
[12] = biological target: Serine/threonine-protein kinase Nek9 (Homo sapiens) (UniProt Q8TD19); assay: Inhibition of NEK9 (unknown origin) using [gamma-33P]ATP assessed as residual activity at 3 uM
[13] = biological target: Serine/threonine-protein kinase A-Raf (Homo sapiens) (UniProt P10398); assay: Inhibition of ARAF (unknown origin) using [gamma-33P]ATP assessed as residual activity at 3 uM; outline: as §3
[14] = biological target: Mitogen-activated protein kinase kinase kinase 14 (Homo sapiens) (UniProt Q99558); assay: Inhibition of NIK (unknown origin) using [gamma-33P]ATP assessed as residual activity at 3 uM
[15] = biological target: Homeodomain-interacting protein kinase 1 (Homo sapiens) (UniProt Q86Z02); assay: Inhibition of HIPK1 (unknown origin) using [gamma-33P]ATP assessed as residual activity at 3 uM; outline: as §1
[16] = system: Epidermal growth factor receptor (Homo sapiens), P00533 [L861R,T790M]; assay: Inhibition of EGFR […] double mutant (unknown origin) using [gamma-33P]ATP assessed as residual activity at 3 uM; type: protein assay; outline: as §2
[17] = biological target: Calcium/calmodulin-dependent protein kinase type IV (Homo sapiens) (UniProt Q16566); assay: Inhibition of CAMK4 (unknown origin) using [gamma-33P]ATP assessed as residual activity at 3 uM; outline: as §3
[18] = system: Tyrosine-protein kinase ABL1 (Homo sapiens), P00519 [H396P]; assay: Inhibition of ABL1 H396P mutant (unknown origin) using [gamma-33P]ATP assessed as residual activity at 3 uM; outline: as §3
[19] = biological target: Vascular endothelial growth factor receptor 2 (Homo sapiens) (UniProt P35968); assay: Inhibition of KDR (unknown origin) using [gamma-33P]ATP assessed as residual activity at 3 uM; outline: as §1
[20] = biological target: Protein kinase C gamma type (Homo sapiens) (UniProt P05129); assay: Inhibition of PKCgamma (unknown origin) using [gamma-33P]ATP assessed as residual activity at 3 uM
[21] = biological target: MAP kinase-activated protein kinase 5 (Homo sapiens) (UniProt Q8IW41); assay: Inhibition of MAPKAPK5 (unknown origin) using [gamma-33P]ATP assessed as residual activity at 3 uM; outline: as §1
[22] = biological target: Casein kinase I isoform gamma-2 (Homo sapiens) (UniProt P78368); assay: Inhibition of CK1g2 (unknown origin) using [gamma-33P]ATP assessed as residual activity at 3 uM; outline: as §2
[23] = biological target: G protein-coupled receptor kinase 4 (Homo sapiens) (UniProt P32298); assay: Inhibition of GRK4 (unknown origin) using [gamma-33P]ATP assessed as residual activity at 3 uM; outline: as §1
[24] = biological target: Cyclin-dependent kinase 5/CDK5 activator 1 (Homo sapiens) (UniProt Q00535+Q15078); assay: Inhibition of CDK5/p25 (unknown origin) using [gamma-33P]ATP assessed as residual activity at 3 uM; type: protein-complex assay; outline: as §3
[25] = biological target: Tyrosine-protein kinase receptor UFO (Homo sapiens) (UniProt P30530); assay: Inhibition of AXL (unknown origin) using [gamma-33P]ATP assessed as residual activity at 3 uM; outline: as §3
[26] = system: Tyrosine-protein kinase ABL1 (Homo sapiens), P00519 [T315I]; assay: Inhibition of ABL1 T315I mutant (unknown origin) using [gamma-33P]ATP assessed as residual activity at 3 uM; outline: as §3
[27] = biological target: Fibroblast growth factor receptor 3 (Homo sapiens) (UniProt P22607); assay: Inhibition of FGFR3 (unknown origin) using [gamma-33P]ATP assessed as residual activity at 3 uM; outline: as §2
[28] = biological target: Interleukin-1 receptor-associated kinase 1 (Homo sapiens) (UniProt P51617); assay: Inhibition of IRAK1 (unknown origin) using [gamma-33P]ATP assessed as residual activity at 3 uM; outline: as §1
[29] = biological target: Ephrin type-B receptor 1 (Homo sapiens) (UniProt P54762); assay: Inhibition of EPHB1 (unknown origin) using [gamma-33P]ATP assessed as residual activity at 3 uM; outline: as §2
[30] = biological target: Fibroblast growth factor receptor 2 (Homo sapiens) (UniProt P21802); assay: Inhibition of FGFR2 (unknown origin) using [gamma-33P]ATP assessed as residual activity at 3 uM; outline: as §2
[31] = biological target: Tyrosine-protein kinase FRK (Homo sapiens) (UniProt P42685); assay: Inhibition of FRK (unknown origin) using [gamma-33P]ATP assessed as residual activity at 3 uM; outline: as §1
[32] = biological target: Mitogen-activated protein kinase 13 (Homo sapiens) (UniProt O15264); assay: Inhibition of P38d (unknown origin) using [gamma-33P]ATP assessed as residual activity at 3 uM

Fibroblast growth factor receptor 2 (Homo sapiens), sequence (P21802 whole entry, looked up): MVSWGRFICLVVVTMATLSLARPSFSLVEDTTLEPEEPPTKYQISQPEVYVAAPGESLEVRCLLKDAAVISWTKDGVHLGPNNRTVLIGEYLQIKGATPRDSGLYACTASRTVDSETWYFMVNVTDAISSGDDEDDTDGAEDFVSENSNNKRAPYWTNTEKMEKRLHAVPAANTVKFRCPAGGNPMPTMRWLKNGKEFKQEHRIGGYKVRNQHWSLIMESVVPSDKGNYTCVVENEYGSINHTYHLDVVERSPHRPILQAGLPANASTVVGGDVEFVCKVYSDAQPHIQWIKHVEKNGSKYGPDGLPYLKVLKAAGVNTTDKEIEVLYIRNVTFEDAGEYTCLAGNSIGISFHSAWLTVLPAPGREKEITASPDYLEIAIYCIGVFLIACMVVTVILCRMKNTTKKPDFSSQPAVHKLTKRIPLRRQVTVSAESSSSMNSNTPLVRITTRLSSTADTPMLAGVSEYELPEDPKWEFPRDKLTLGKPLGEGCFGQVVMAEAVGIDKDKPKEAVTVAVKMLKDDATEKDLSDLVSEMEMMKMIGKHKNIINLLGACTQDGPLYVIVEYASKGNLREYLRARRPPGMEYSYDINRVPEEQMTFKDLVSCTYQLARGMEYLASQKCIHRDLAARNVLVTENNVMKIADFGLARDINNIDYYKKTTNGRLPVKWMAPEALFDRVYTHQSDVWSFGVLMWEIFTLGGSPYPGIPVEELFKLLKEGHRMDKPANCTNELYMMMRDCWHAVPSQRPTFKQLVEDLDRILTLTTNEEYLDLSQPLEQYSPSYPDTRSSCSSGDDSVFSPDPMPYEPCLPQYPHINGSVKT
Death-associated protein kinase 2 (Homo sapiens), sequence (Q9UIK4 whole entry, looked up): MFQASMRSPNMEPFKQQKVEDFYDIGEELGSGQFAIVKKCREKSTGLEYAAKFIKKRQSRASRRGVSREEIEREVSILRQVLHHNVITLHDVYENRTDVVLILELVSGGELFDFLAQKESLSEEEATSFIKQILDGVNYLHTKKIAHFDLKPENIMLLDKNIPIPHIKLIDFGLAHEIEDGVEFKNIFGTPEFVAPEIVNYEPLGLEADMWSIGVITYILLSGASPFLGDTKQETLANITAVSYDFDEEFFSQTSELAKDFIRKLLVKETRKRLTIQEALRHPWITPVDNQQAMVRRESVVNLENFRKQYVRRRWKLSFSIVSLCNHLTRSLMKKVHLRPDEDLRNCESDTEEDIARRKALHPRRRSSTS
Interleukin-1 receptor-associated kinase 1 (Homo sapiens), sequence (P51617 whole entry, looked up): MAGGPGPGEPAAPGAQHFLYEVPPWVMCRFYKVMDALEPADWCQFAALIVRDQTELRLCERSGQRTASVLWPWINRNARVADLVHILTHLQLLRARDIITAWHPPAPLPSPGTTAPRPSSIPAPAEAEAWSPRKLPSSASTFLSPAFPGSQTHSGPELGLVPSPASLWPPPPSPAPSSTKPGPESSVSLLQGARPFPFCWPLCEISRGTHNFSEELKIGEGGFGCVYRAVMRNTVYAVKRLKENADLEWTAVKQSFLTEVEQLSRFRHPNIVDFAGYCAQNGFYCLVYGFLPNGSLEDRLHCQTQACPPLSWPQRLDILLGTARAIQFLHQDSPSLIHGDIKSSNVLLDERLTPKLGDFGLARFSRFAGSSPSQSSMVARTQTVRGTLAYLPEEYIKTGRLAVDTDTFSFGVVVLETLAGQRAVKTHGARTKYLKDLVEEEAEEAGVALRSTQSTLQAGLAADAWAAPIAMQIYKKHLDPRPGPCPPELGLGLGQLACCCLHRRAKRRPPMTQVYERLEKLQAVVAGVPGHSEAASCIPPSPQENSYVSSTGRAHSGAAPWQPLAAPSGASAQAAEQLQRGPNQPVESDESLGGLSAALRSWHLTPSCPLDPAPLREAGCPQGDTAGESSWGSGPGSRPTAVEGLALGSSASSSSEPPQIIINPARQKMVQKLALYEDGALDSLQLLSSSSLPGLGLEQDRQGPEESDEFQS
Calcium/calmodulin-dependent protein kinase type IV (Homo sapiens), sequence (Q16566 whole entry): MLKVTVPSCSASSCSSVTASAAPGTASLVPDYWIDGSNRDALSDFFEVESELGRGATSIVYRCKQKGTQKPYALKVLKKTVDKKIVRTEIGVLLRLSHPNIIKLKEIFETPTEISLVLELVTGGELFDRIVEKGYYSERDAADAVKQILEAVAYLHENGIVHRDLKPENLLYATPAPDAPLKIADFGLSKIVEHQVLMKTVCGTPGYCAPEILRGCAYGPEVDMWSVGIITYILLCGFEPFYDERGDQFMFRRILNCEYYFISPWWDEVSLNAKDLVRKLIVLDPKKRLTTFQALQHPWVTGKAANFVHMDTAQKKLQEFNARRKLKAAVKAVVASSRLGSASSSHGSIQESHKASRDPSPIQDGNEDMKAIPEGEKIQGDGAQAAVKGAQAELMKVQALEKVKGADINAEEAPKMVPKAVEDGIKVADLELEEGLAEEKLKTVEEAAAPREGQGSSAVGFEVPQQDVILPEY
Fibroblast growth factor receptor 3 (Homo sapiens), sequence (P22607 23-806 limits assumed): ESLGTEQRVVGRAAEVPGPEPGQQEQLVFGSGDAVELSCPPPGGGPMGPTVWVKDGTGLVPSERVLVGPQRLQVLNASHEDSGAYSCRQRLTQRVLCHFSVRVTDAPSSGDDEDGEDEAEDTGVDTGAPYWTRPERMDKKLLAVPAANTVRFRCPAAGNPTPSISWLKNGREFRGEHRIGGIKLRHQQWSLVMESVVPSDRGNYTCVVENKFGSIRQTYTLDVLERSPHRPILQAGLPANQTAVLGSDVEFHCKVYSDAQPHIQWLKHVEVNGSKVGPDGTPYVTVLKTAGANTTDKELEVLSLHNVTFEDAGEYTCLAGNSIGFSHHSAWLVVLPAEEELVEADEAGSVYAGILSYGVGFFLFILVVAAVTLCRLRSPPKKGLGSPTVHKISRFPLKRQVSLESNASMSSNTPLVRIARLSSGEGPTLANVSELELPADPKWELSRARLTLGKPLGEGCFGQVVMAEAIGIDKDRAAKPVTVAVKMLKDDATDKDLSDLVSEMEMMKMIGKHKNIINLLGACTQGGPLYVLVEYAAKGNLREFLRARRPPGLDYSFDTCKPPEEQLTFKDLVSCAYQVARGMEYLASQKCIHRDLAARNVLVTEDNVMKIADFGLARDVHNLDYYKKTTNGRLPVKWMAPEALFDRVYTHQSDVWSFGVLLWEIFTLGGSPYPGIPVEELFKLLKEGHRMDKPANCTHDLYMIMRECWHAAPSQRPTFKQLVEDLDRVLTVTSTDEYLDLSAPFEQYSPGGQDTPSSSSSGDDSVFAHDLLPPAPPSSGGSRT
Serine/threonine-protein kinase Nek9 (Homo sapiens), sequence (Q8TD19 whole entry): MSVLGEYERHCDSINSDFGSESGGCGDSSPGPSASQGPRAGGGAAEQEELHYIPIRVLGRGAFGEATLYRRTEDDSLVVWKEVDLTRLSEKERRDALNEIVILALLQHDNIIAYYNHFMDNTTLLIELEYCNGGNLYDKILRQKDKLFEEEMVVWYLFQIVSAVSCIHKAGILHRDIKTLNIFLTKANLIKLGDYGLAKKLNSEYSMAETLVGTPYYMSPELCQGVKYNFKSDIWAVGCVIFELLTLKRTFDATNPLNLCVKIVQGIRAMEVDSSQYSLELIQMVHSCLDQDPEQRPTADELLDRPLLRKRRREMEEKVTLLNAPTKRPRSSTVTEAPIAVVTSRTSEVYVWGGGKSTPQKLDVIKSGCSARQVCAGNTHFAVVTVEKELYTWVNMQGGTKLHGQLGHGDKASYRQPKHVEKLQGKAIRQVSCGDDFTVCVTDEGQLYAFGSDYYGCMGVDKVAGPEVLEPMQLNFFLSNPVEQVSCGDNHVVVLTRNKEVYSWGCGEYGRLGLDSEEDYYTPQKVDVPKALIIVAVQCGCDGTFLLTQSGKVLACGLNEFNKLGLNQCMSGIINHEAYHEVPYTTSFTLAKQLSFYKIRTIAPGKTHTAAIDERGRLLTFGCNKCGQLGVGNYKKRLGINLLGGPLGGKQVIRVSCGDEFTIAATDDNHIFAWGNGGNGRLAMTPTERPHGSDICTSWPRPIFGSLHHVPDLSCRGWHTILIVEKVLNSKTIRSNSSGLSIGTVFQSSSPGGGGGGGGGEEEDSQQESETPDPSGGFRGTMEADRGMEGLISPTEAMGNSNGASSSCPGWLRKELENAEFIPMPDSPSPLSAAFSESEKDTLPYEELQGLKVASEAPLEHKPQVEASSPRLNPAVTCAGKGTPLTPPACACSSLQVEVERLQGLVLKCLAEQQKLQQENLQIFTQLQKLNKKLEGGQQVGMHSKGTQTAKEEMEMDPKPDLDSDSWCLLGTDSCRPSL
SRSF protein kinase 2 (Homo sapiens), sequence (P78362 whole entry, looked up): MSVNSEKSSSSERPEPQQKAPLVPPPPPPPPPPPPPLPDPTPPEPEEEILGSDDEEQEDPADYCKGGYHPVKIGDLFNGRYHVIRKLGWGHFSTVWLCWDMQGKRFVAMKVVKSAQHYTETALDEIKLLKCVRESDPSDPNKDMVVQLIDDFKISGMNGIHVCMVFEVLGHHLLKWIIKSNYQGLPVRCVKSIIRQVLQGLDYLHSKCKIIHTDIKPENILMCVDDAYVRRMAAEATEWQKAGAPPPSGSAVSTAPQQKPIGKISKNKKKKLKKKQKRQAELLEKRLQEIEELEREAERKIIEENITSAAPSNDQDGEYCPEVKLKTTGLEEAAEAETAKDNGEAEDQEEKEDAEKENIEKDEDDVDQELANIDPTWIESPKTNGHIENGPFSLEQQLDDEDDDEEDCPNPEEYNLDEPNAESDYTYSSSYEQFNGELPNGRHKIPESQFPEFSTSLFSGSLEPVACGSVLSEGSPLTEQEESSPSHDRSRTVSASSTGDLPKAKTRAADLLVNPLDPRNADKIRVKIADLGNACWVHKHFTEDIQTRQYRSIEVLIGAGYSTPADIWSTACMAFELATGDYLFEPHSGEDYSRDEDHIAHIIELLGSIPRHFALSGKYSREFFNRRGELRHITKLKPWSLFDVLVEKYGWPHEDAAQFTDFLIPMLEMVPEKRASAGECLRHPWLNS

## CCc1ccc(-c2ccc3c(c2)-c2[nH]ncc2S(=O)(=O)N3C)cc1
[1]
  Activity: 78%
[2]
  Activity: 85%
[3]
  Activity: 102%
[4]
  Activity: 97%
[5]
  Activity: 102%
[6]
  Activity: 93%
[7]
  Activity: 90%
[8]
  Activity: 91%
[9]
  Activity: 78%
[10]
  Activity: 93%
[11]
  Activity: 102%
[12]
  Activity: 78%
[13]
  Activity: 100%
[14]
  Activity: 89%
[15]
  Activity: 104%
[16]
  Activity: 102%
[17]
  Activity: 95%
[18]
  Activity: 71%
[19]
  Activity: 86%
[20]
  Activity: 96%
[21]
  Activity: 87%
[22]
  Activity: 101%
[23]
  Activity: 94%
[24]
  Activity: 90%
[25]
  Activity: 89%
[26]
  Activity: 93%
[27]
  Activity: 91%
[28]
  Activity: 102%
[29]
  Activity: 80%
[30]
  Activity: 87%
[31]
  Activity: 80%
[32]
  Activity: 103%
